Measurements as given in ChEMBL document CHEMBL1154369, “Betulin-derived compounds as inhibitors of alphavirus replication” (J Nat Prod, 2009).
Active and inactive are the calls of the source. No cut-off for these calls is given here.

Key:
Semliki Forest virus [1] = experiment: Antiviral activity against SFV infected in BHK cells assessed as surviving virus fraction at 50 uM after 14 hrs by luciferase reporter gene assay; assay type: functional; design: scale not given here
Semliki Forest virus [2] = experiment: Antiviral activity against SFV infected in BHK cells after 14 hrs by luciferase reporter gene assay; assay type: functional, organism-based
Procedure, shortened: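 SFV-Rluc reporter virus from infectious cDNA clone; BHK-21 cells infected at low multiplicity (0.001 PFU/cell) and incubated 14 h, spanning over 2 infectious cycles. Serial dilutions of each derivative tested. Luciferase read-out as surviving virus fraction. IC50 from a sigmoidal dose-response fit; means ± SD, n = 6. 3′-Amino-3′-deoxyadenosine (20 µM) served as screen positive control.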

[3] = Cytotoxicity against human HuH7 cells assessed as cell viability at 50 uM after 24 hrs
[4] = Cytotoxicity against human HuH7 cells assessed as cell viability at 500 uM after 24 hrs; assay type: cell-based, Huh-7; details: read-out: Activity
Procedure, shortened: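 Huh-7 human hepatocellular carcinoma cells exposed 24 h to derivative at 500 µM in an extended cytotoxicity analysis. Viability measured as intracellular ATP content and reported as surviving fraction.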

Semliki Forest virus [5] = experiment: Antiviral activity against SFV infected in BHK cells assessed as surviving virus fraction at 200 uM after 14 hrs by luciferase reporter gene assay in presence of 50 ug/ml guanosine; assay type: functional, organism-based
Sindbis virus = experiment: Antiviral activity against Sindbis virus infected in BHK cells assessed as inhibition of RNA synthesis after 14 hrs by [3H]uridine incorporation assay; assay type: functional, organism-based
Procedure, shortened: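 Sindbis virus from infectious cDNA clone grown in BHK-21 cells. Viral RNA synthesis rate measured by [3H]-uridine labeling. Serial compound dilutions from 16 pM to 50 µM. IC50 from nonlinear regression to sigmoidal dose-response curves; means ± SD, n = 4.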

Semliki Forest virus [6] = experiment: Antiviral activity against SFV infected in BHK cells assessed as decrease in surviving virus fraction at 50 uM treated during time of viral adsorption for 1 hr measured after 5 hrs by luciferase reporter gene assay; assay type: functional, organism-based
Procedure, shortened: (§1)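 Time-of-addition run with SFV-Rluc at high multiplicity (5 PFU/cell) in BHK-21 cultures, covering a single replication cycle. Compound present throughout (0-5 h), only during adsorption (0-1 h), at 1-5 h, or at 2-5 h. Surviving fraction is the remaining Renilla luciferase activity, read at 5 h per legend (4.5 h in text); means ± SD, n = 4.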

Semliki Forest virus [7] = experiment: Antiviral activity against SFV infected in BHK cells assessed as decrease in surviving virus fraction at 50 uM treated 1 hr after viral adsorption measured after 5 hrs by luciferase reporter gene assay; assay type: functional, organism-based; procedure, shortened: as §1
Semliki Forest virus [8] = experiment: Antiviral activity against SFV infected in BHK cells assessed as decrease in surviving virus fraction at 50 uM treated 2 hr after viral adsorption measured after 5 hrs by luciferase reporter gene assay; assay type: functional, organism-based; procedure, shortened: as §1
Semliki Forest virus [9] = experiment: Antiviral activity against SFV infected in BHK cells assessed as decrease in surviving virus fraction at 200 uM treated during time of viral adsorption for 1 hr measured after 5 hrs by luciferase reporter gene assay; assay type: functional, organism-based; procedure, shortened: as §1
Semliki Forest virus [10] = experiment: Antiviral activity against SFV infected in BHK cells assessed as decrease in surviving virus fraction at 200 uM treated 1 hr after viral adsorption measured after 5 hrs by luciferase reporter gene assay; assay type: functional, organism-based; procedure, shortened: as §1
Semliki Forest virus [11] = experiment: Antiviral activity against SFV infected in BHK cells assessed as surviving virus fraction at 50 uM after 14 hrs by luciferase reporter gene assay in presence of 50 ug/ml guanosine; assay type: functional, organism-based
Semliki Forest virus [12] = experiment: Antiviral activity against SFV infected in BHK cells assessed as surviving virus fraction at 20 uM after 14 hrs by luciferase reporter gene assay; assay type: functional
Procedure, shortened: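 BHK-21 cells were infected with the luciferase marker virus SFV-Rluc, made from an infectious cDNA clone, at a low multiplicity of 0.001 PFU/cell. Infection ran through more than 2 infectious cycles over a 14 h incubation, and the read-out was luciferase reporter activity. The surviving fraction was the percentage of viral replication remaining. The screen was automated and run in triplicate.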

Semliki Forest virus [13] = experiment: Antiviral activity against SFV infected in BHK cells assessed as decrease in surviving virus fraction at 200 uM treated 2 hr after viral adsorption measured after 5 hrs by luciferase reporter gene assay; assay type: functional, organism-based; procedure, shortened: as §1

| Structure (SMILES) | Activity (Semliki Forest virus [1]) [%] | IC50 (Semliki Forest virus [2]; read-out: IC50) [µM] | IC50 (Semliki Forest virus [2]; read-out: pIC50 (converted)) [µM] | viability at 24 h, 50 µM [3] [%] | viability at 24 h, 500 µM [4] [%] | Activity (Semliki Forest virus [5]) | IC50 (Sindbis virus; read-out: IC50) [µM] | IC50 (Sindbis virus; read-out: pIC50 (converted)) [µM] | Activity (Semliki Forest virus [6]) | Activity (Semliki Forest virus [7]) | Activity (Semliki Forest virus [8]) | Activity (Semliki Forest virus [9]) | Activity (Semliki Forest virus [10]) | Activity (Semliki Forest virus [11]) | Activity (Semliki Forest virus [12]) [%] | Activity (Semliki Forest virus [13]) |
| --- | --- | --- | --- | --- | --- | --- | --- | --- | --- | --- | --- | --- | --- | --- | --- | --- |
| C=C(C)[C@@H]1CC[C@]2(CO)CC[C@]3(C)[C@H](CC[C@@H]4[C@@]5(C)CC[C@H](OC(C)=O)C(C)(C)[C@@H]5CC[C@]43C)[C@@H]12 | 3 | 24.2 | 24 | 86 | > 80 | – | – | – | – | – | – | – | – | – | – | – |
| C=C(C)[C@@H]1CC[C@]2(COC(C)=O)CC[C@]3(C)[C@H](CC[C@@H]4[C@@]5(C)CCC(=O)C(C)(C)[C@@H]5CC[C@]43C)[C@@H]12 | 11 | 48.5 | 47.9 | 83 | > 80 | – | – | – | – | – | – | – | – | – | – | – |
| CCCCn1c(=O)n2n(c1=O)[C@]1(C(C)C)CC[C@]3(COC(C)=O)CC[C@]4(C)C(=C31)[C@@H]2C[C@@H]1[C@@]2(C)CC[C@H](OC(C)=O)C(C)(C)[C@@H]2CC[C@]14C | 19 | 37.9 | 38 | 81 | > 80 | – | – | – | – | – | – | – | – | – | – | – |
| CC(C)[C@@H]1CC[C@]2(C(=O)O)CC[C@]3(C)[C@H](CC[C@@H]4[C@@]5(C)CCC(=O)C(C)(C)[C@@H]5CC[C@]43C)[C@@H]12 [DIHYDROBETULONIC ACID] | 14 | 30.6 | 30.2 | 102 | > 80 | – | – | – | – | – | – | – | – | – | – | – |
| C=C(C)[C@@H]1CC[C@]2(COC3CCCCO3)CC[C@]3(C)[C@H](CC[C@@H]4[C@@]5(C)CC[C@H](OC(C)=O)C(C)(C)[C@@H]5CC[C@]43C)[C@@H]12 (stereo not given in full) | 10 | 24.7 | 24.5 | 91 | > 80 | – | – | – | – | – | – | – | – | – | – | – |
| NC(=O)c1ncn([C@@H]2O[C@H](CO)[C@@H](O)[C@H]2O)n1 [RIBAVIRIN] | – | 95.1 | 95.5 | – | – | inactive | – | – | – | – | – | – | – | – | – | – |
| CC(=O)OC[C@]12CC[C@]3(C(C)C)C1=C1[C@H](C[C@@H]4[C@@]5(C)CC[C@H](OC(C)=O)C(C)(C)[C@@H]5CC[C@@]4(C)[C@]1(C)CC2)n1c(=O)n(-c2cccc(Cl)c2)c(=O)n13 | 1 | 22.1 | 22.4 | 95 | > 80 | – | – | – | – | – | – | – | – | – | – | – |
| C=C(C)[C@@H]1CC[C@]2(COC3CCCCO3)CC[C@]3(C)[C@H](CC[C@@H]4[C@@]5(C)CC[C@H](O)C(C)(C)[C@@H]5CC[C@]43C)[C@@H]12 (stereo not given in full) | 11 | 17.2 | 17.4 | 92 | > 80 | – | 1.9 | 1.91 | inactive | Active | Active | inactive | Active | Active | – | – |
| Nc1ncnc2c1ncn2[C@@H]1O[C@H](CO)[C@@H](N)[C@H]1O | – | 18 | – | – | – | – | – | – | – | – | – | – | – | – | 12 | – |
| CC(=O)OC[C@]12CC[C@]3(C(C)C)C1=C1[C@H](C[C@@H]4[C@@]5(C)CC[C@H](OC(C)=O)C(C)(C)[C@@H]5CC[C@@]4(C)[C@]1(C)CC2)n1c(=O)n(-c2ccccc2)c(=O)n13 | 13 | 19.7 | 19.5 | 87 | > 80 | – | 6.1 | 6.17 | inactive | Active | Active | inactive | Active | Active | – | – |
| CC(=O)OC[C@]12CC[C@]3(C(C)C)C1=C1[C@H](C[C@@H]4[C@@]5(C)CC[C@H](OC(C)=O)C(C)(C)[C@@H]5CC[C@@]4(C)[C@]1(C)CC2)n1c(=O)n(Cc2ccccc2)c(=O)n13 | 1 | 35.9 | 36.3 | 101 | > 80 | – | – | – | – | – | – | – | – | – | – | – |
| CC(=O)OC[C@]12CCC(C(C)C)=C1[C@H]1CC[C@@H]3[C@@]4(C)CC[C@H](OC(C)=O)C(C)(C)[C@@H]4CC[C@@]3(C)[C@]1(C)CC2 | 15 | 43.2 | 42.7 | 87 | > 80 | – | – | – | – | – | – | – | – | – | – | – |
| C=C(C)[C@@H]1CC[C@]2(C=O)CC[C@]3(C)[C@H](CC[C@@H]4[C@@]5(C)CCC(=O)C(C)(C)[C@@H]5CC[C@]43C)[C@@H]12 [BETULONAL] | 8 | 38.3 | 38 | 90 | 52 | – | – | – | – | – | – | – | – | – | – | – |
| C=C(C)[C@@H]1CC[C@]2(C(=O)O)CC[C@]3(C)[C@H](CC[C@@H]4[C@@]5(C)CC[C@H](O)C(C)(C)[C@@H]5CC[C@]43C)[C@@H]12 [BETULINIC ACID] | 18 | 14.6 | 14.5 | 123 | > 80 | – | 0.5 | 0.457 | inactive | Active | Active | inactive | Active | Active | – | Active |
| C=C(C)[C@@H]1CC[C@]2(COC(C)=O)CC[C@]3(C)[C@H](CC[C@@H]4[C@@]5(C)CC[C@H](O)C(C)(C)[C@@H]5CC[C@]43C)[C@@H]12 | 3 | 12.1 | 12 | 87 | > 80 | – | – | – | – | – | – | – | – | – | – | – |
| CC(=O)OC[C@]12CC[C@]3(C(C)C)C1=C1[C@H](C[C@@H]4[C@@]5(C)CC[C@H](OC(C)=O)C(C)(C)[C@@H]5CC[C@@]4(C)[C@]1(C)CC2)n1c(=O)n(-c2cccc([N+](=O)[O-])c2)c(=O)n13 | 3 | 22.9 | 22.9 | 108 | > 80 | – | – | – | – | – | – | – | – | – | – | – |
| C=C(C)[C@@H]1CC[C@]2(C(=O)O)CC[C@]3(C)[C@H](CC[C@@H]4[C@@]5(C)CCC(=O)C(C)(C)[C@@H]5CC[C@]43C)[C@@H]12 [BETUNOLIC ACID] | 13 | 13.3 | 13.2 | 89 | > 80 | – | – | – | – | – | – | – | – | – | – | – |
